Results: paper PMC6249066 (Journal of medicinal chemistry, 2018)

Assays:
human HDAC1 = human HDAC1 (Homo sapiens, UniProt Q13547); experiment: HDAC IC50 profiling, fluorescence-based assay; assay type: biochemical; details: result in words
human HDAC2 = human HDAC2 (Homo sapiens, UniProt Q92769); experiment: HDAC IC50 profiling, fluorescence-based assay; assay type: biochemical; details: result in words
human HDAC3 = human HDAC3 (Homo sapiens, UniProt O15379); experiment: HDAC IC50 profiling, fluorescence-based assay; assay type: biochemical; details: result in words
[1] = tested on: primary BCP-ALL cells derived from four therapy-refractory patients; assay type: cell-based; details: Homo sapiens, read-out: IC50 values, range over four patients
[2] = Cell viability in PBMCs from healthy individuals; assay type: cell-based; details: human
[3] = tested on: trypsin-like proteasome activity; experiment: Cell-based Proteasome-Glo trypsin-like assay
In short: (§1)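 Cell-based Proteasome-Glo kits: a luminogenic peptide substrate is cleaved by the proteasome to aminoluciferin, which Ultra-Glo luciferase consumes to give luminescence proportional to the corresponding protease activity. Luminescence read on a plate reader.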

[4] = tested on: caspase-like proteasome activity; experiment: Cell-based Proteasome-Glo caspase-like assay
In short: as §1

[5] = tested on: acetyl-α-tubulin, acetyl-Histone H3, PARP in HL-60, SEM and SUP-B15r cells; experiment: Western blotting of cell lysates; assay type: cell-based; details: 24 h
In short: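 HL-60 and SEM cells (RPMI1640, 10% FCS, 37°C, 5% CO2) and TKI-resistant SUP-B15r cells (McCoy's 5A, 20% FCS) exposed to test compound or reference HDAC/proteasome inhibitors for 24 h. Lysates immunoblotted for acetyl-α-tubulin, acetyl-histone H3, PARP and GAPDH.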

SEM cells [6] = experiment: Proliferation assay; assay type: cell-based; details: at IC50 or 2x IC50 concentrations
In short: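 SEM cells (RPMI1640, 10% FCS, 37°C, 5% CO2) treated with test compound. Viable cells counted every 24 h by trypan blue exclusion on an automated cell counter.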

SEM cells [7] = experiment: CFU assay; assay type: cell-based; details: 48 h exposure, colonies counted after 14 days
In short: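 SEM cells pretreated with test compound or control in liquid medium, then seeded in semisolid methylcellulose-based medium that also contains the compound or control. Colonies counted after 14 days.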

[8] = tested on: aggresome accumulation in SEM cells; experiment: Aggresome detection assay; assay type: cell-based; details: 18 h, at inhibitory concentration
In short: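 SEM cells (RPMI1640, 10% FCS, 37°C, 5% CO2) exposed to test compound 18 h, then stained for aggresomes and DNA with a Proteostat aggresome detection kit. Imaged by fluorescence microscopy (63X objective), or analysed by FACS, where the aggresome propensity factor is derived from relative mean fluorescence intensity.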

SEM cells [9] = experiment: Cell cycle analysis; assay type: cell-based; details: 48 h, dose dependent
In short: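 SEM cells (RPMI1640, 10% FCS, 37°C, 5% CO2) exposed to test compound for 48 h, then permeabilised. DNA stained with propidium iodide and cell cycle distribution read by FACS.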

[10] = tested on: peripheral blood derived mononuclear cells (PBMCs); experiment: Cell viability in PBMCs from healthy individuals; assay type: cell-based; details: PBMCs from healthy individuals
[11] = tested on: patients with relapsed or refractory multiple myeloma; details: cited from earlier work

Chain of human HDAC3 (O15379 whole entry): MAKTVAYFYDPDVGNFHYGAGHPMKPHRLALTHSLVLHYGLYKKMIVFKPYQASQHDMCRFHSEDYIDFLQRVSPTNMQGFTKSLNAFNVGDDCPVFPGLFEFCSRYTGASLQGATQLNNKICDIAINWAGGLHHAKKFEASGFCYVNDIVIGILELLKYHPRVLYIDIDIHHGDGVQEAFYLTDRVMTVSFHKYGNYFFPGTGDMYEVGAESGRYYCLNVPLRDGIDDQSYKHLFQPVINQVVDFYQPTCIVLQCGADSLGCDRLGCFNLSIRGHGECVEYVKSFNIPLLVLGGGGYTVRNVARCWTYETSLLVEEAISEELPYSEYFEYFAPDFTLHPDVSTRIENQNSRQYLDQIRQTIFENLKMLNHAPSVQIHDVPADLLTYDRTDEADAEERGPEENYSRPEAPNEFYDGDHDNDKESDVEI
Chain of human HDAC3 (Q9Y618 395-489 partner limits assumed): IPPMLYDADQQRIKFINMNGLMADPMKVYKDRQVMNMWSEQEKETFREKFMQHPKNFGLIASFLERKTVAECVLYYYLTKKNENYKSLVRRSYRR
Chain of human HDAC1 (Q13547 whole entry): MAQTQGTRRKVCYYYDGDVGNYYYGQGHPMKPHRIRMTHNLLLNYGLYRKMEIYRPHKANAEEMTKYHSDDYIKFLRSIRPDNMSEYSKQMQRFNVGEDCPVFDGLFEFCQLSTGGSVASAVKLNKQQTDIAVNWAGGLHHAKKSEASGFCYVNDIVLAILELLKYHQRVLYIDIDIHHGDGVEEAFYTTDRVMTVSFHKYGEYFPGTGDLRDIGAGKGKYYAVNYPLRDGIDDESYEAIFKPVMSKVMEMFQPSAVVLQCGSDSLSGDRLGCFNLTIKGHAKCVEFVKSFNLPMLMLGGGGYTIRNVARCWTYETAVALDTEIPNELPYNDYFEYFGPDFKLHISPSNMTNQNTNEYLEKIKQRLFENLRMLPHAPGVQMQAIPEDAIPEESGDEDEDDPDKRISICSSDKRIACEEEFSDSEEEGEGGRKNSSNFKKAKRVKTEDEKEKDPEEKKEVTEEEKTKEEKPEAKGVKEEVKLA
Chain of human HDAC2 (Q92769 whole entry): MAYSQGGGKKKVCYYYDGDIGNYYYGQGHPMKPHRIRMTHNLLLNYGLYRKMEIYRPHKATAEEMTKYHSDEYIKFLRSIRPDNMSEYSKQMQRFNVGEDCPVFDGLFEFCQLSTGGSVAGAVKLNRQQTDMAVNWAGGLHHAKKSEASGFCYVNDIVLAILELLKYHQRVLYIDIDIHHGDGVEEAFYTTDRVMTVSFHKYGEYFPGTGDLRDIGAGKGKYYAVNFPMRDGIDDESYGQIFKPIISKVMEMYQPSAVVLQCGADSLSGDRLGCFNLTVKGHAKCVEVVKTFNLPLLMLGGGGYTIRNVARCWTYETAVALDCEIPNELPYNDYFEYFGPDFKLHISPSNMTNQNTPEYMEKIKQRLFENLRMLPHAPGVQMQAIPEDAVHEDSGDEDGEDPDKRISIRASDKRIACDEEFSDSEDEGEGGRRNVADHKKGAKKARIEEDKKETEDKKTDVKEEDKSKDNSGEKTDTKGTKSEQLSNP

Row | Structure (SMILES) | activity against HDAC1 (human HDAC1) | activity against HDAC2 (human HDAC2) | activity against HDAC3 (human HDAC3) | IC50 [1] | IC50 at 72 h [2] | inhibition of trypsin-like proteasome activity [3] | inhibition of caspase-like proteasome activity [4] | expression of cleaved PARP (marker of apoptosis) [5] | expression of acetyl-α tubulin and acetyl-histone H3 ([5]; compared to bortezomib) | proliferation of SEM cells (SEM cells [6]) | colony forming capacity (SEM cells [7]) | aggresome accumulation [8] | cell cycle effect (SEM cells [9]) | IC50 against PBMCs, concentration range in words [10] | response rate ([11]; ricolinostat in combination with bortezomib and dexamethasone) | toxicity and clinical responses as single agent ([11]; single agent)
1 | C[C@H](NC(=O)[C@H](CC(=O)NCC(C)(C)C)NC(=O)c1ccc(C(=O)NO)cc1)C(=O)NCc1ccccc1 [RTS-V5, N^1-((S)-1-(((S)-1-(Benzylamino)-1-oxopropan-2-yl)amino)-4-(neopentylamino)-1,4-dioxobutan-2-yl)-N^4-hydroxyterephthalamide] | low activity | low activity | low activity | 1.51 to 5.23 µM | > 25 µM | unable to inhibit | unable to inhibit | upregulated | enhanced the expression | significantly inhibited | significantly reduced | significantly blocked | arrested in S phase | – | – | –
2 | O=C(CCCCCCNC(=O)c1cnc(N(c2ccccc2)c2ccccc2)nc1)NO [Ricolinostat] | – | – | – | – | – | – | – | – | – | – | – | – | – | single-digit micromolar | 37% | neither significant toxicity nor clinical responses
3 | CC(C)C[C@H](NC(=O)[C@H](Cc1ccccc1)NC(=O)c1cnccn1)B(O)O [bortezomib] | – | – | – | – | – | – | – | – | – | – | – | – | – | submicromolar | – | –
